Read-outs that look alike come from different tables or passages of the source.
Key:
[1] = tested on: ABLE T cells (LACK-specific TCR-transgenic); experiment: Stimulation of ABLE T cells in vitro by peptides; type: cell-based, mouse
How it was run: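 Single-cell suspensions (red cells lysed) from spleen and lymph node of BALB/c ABLE TCR-Cα0 mice supplied both T cells and APC. They were plated at 10^6 cells/well in duplicate in RPMI 1640 with 10% heat-inactivated FCS, glutamine, pyruvate and β2-ME, with test peptides over a concentration range. At 48 h, supernatants went to sandwich ELISA against recombinant standards. Wells were then pulsed with 1 μCi [3H]thymidine and harvested 18 h later.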

[2] = tested on: ABLE T cells (LACK-specific TCR-transgenic); experiment: T cell antagonism assay; type: cell-based, mouse; settings: for Inhibitory (antagonist) activity, overall: 0.1–100 μM, proliferation, IL-4 and IFN-γ
How it was run: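 T cells: CD4+ cells enriched from BALB/c ABLE TCR-Cα0 spleen and lymph node by antibody/complement depletion (80% Vβ4+). APC: BALB/c TCR-Cα0 spleen cells, prepulsed 2 h at 37°C with 0.2 μM wild-type LACK peptide, washed, irradiated, then 2 h at 37°C with test peptide up to 100 μM (OVA323–336 control). 1.6 × 10^5 T cells/well were added. Cytokines were read by ELISA at 48 h; [3H]thymidine uptake over 48–66 h. Values are % inhibition versus prepulsed APC without added peptide.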

L. major LV39 [3] = tested on: L. major LV39; design: species or system Leishmania major; settings: in vivo
[4] = tested on: Vβ4+ T cells of ABLE TCR-Cα^0 mice; settings: mouse, in vivo
[5] = tested on: popliteal lymph node CD4+ T cells; settings: mouse, in vivo
L. major LV39 [6] = tested on: L. major LV39; design: species or system Leishmania major; settings: in vivo; remark: listed apart in the source
[7] = APC prepulsed with LACK peptide, 48 h ELISA

ICFSPSLENPIVVSGSWD [LACK-N164] was tested, and the “IL-4 production by ABLE T cells” value ([1]; 48 h supernatants, ELISA, detection limit 50 pg/ml) was “neither cytokine was detected”, the “IFN-γ production by ABLE T cells” value ([1]; 48 h supernatants, ELISA, detection limit 1 ng/ml) was “neither cytokine was detected” and the “Concentration without proliferation of ABLE T cells (highest tested)” value ([1]; no proliferation even at concentrations up to 4 μM, [3H]thymidine) was greater than 4 µM. The “Inhibitory (antagonist) activity, overall” value [2] was “preferentially inhibited IL-4 production by ABLE T cells”, the “Inhibition of IFN-γ production” value [2, 7] was “inhibited consistently less” and the “Inhibition of IL-4 production” value [2, 7] was “inhibited comparably to the LACK-K164 peptide”. The Protection (L. major LV39 [3]) was “Subgroups of resistant and susceptible mice occurred”.

With “ISQAVHAAHAEINE [OVA323–336, reference compound]” the “Inhibitory (antagonist) activity, overall” value [2] was “no inhibitory activity”.

B1: OVA: chicken egg OVA control protein (protein, UniProt P01012 2-386, looked up)
Ovalbumin: GSIGAASMEFCFDVFKELKVHHANENIFYCPIAIMSALAMVYLGAKDSTRTQINKVVRFDKLPGFGDSIEAQCGTSVNVHSSLRDILNQITKPNDVYSFSLASRLYAEERYPILPEYLQCVKELYRGGLEPINFQTAADQARELINSWVESQTNGIIRNVLQPSSVDSQTAMVLVNAIVFKGLWEKAFKDEDTQAMPFRVTEQESKPVQMMYQIGLFRVASMASEKMKILELPFASGTMSMLVLLPDEVSGLEQLESIINFEKLTEWTSSNVMEERKIKVYLPRMKMEEKYNLTSVLMAMGITDVFSSSANLSGISSAESLKISQAVHAAHAEINEAGREVVGSAEAGVDAASVSEEFRADHPFLFCIKHIATNAVLFFGRCVSP
In the case of B1, the “Total number of transgenic T cells in draining lymph nodes” value [4] is reported as 2.9 × 10^5, the “Proliferation induced by LACK epitopes” value [5] is reported as “No proliferation was induced” and the Protection (L. major LV39 [6]) is reported as “in contrast to the LACK deletion mutant or OVA controls”.
